Square brackets hold non-standard residues; d marks the D form. Peptide text beside a SMILES is read from it. * marks the point of attachment. pY = N[C@@H](Cc1ccc(OP(=O)(O)O)cc1)C(=O)O; NHPhenethyl = c1ccc(CCN*)cc1; Ac6c = NC1(C(=O)O)CCCCC1; NHBn = c1ccc(CN*)cc1
How the values were obtained:
[1] = target: Growth factor receptor-bound protein 2 (Homo sapiens) (UniProt P62993); test: Binding affinity to Grb2-SH2 domain (53 to 163 residues) (unknown origin) expressed in Escherichia coli assessed as change in enthalpy by ITC analysis
How it was run: (§1)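 Grb2 SH2 residues 53–163 expressed in E. coli SG13009 (IPTG induction), purified by phosphotyrosine affinity, Q-Sepharose and size exclusion to isolate monomer. Protein diluted to 65–85 μM, ligand ~1 mM, both in 50 mM HEPES, 150 mM NaCl, pH 7.50. VP-ITC at 25 °C, ~35 injections of 7–9 μL ligand, buffer heats subtracted, n normalized to 1.00; ≥3 runs averaged.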

[2] = target: Growth factor receptor-bound protein 2 (Homo sapiens) (UniProt P62993); test: Binding affinity to Grb2-SH2 domain (53 to 163 residues) (unknown origin) expressed in Escherichia coli assessed as association constant by ITC analysis; how it was run: as §1
[3] = target: Growth factor receptor-bound protein 2 (Homo sapiens) (UniProt P62993); test: Binding affinity to Grb2-SH2 domain (53 to 163 residues) (unknown origin) expressed in Escherichia coli assessed as change in entropy by ITC analysis; how it was run: as §1
[4] = target: Growth factor receptor-bound protein 2 (Homo sapiens) (UniProt P62993); test: Binding affinity to Grb2-SH2 domain (53 to 163 residues) (unknown origin) expressed in Escherichia coli assessed as change in gibbs free energy by ITC analysis; how it was run: as §1

Growth factor receptor-bound protein 2 (Homo sapiens), sequence (P62993 whole entry, looked up, the tested form may be a part): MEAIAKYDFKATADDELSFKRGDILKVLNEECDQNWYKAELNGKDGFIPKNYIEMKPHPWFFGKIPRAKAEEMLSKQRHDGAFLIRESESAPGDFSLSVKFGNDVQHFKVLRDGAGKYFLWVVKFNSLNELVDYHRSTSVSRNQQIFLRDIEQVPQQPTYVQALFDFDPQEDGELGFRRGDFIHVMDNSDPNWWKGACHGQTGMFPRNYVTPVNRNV

Compound	deltaH [1]	Ka [2]	-TdeltaS [3]	deltaG [4]
CC(=O)N[C@@H](Cc1ccc(OP(=O)(O)O)cc1)C(=O)NC1(C(=O)N[C@@H](CC(N)=O)C(=O)NCc2ccccc2)CCCCC1 (Ac-[pY]-[Ac6c]-Asn-NHBn)	-7.5 kcal/mol	1.2 10^7/M	-2.1 kcal/mol	-9.6 kcal/mol
CC(=O)N[C@@H](Cc1ccc(OP(=O)(O)O)cc1)C(=O)NC1(C(=O)N[C@@H](CC(N)=O)C(=O)NCCCc2cccc3ccccc23)CCCCC1	-9.6 kcal/mol	6 10^7/M	-1 kcal/mol	-10.6 kcal/mol
CC(=O)N[C@@H](Cc1ccc(OP(=O)(O)O)cc1)C(=O)NC1(C(=O)N[C@@H](CC(N)=O)C(=O)NCCCn2ccc3ccccc32)CCCCC1	-9.1 kcal/mol	2.7 10^7/M	-1 kcal/mol	-10.1 kcal/mol
CC(=O)N[C@@H](Cc1ccc(OP(=O)(O)O)cc1)C(=O)NC1(C(=O)N[C@@H](CC(N)=O)C(=O)NCCCCc2ccccc2)CCCCC1	-7.7 kcal/mol	1.5 10^7/M	-2.1 kcal/mol	-9.8 kcal/mol
CC(=O)N[C@@H](Cc1ccc(OP(=O)(O)O)cc1)C(=O)NC1(C(=O)N[C@@H](CC(N)=O)C(=O)NCc2cn(C)c3ccccc23)CCCCC1	-6.7 kcal/mol	1.1 10^7/M	-2.8 kcal/mol	-9.5 kcal/mol
CC(=O)N[C@@H](Cc1ccc(OP(=O)(O)O)cc1)C(=O)NC1(C(=O)N[C@@H](CC(N)=O)C(=O)NCCc2ccccc2)CCCCC1 (Ac-[pY]-[Ac6c]-Asn-NHPhenethyl)	-7.7 kcal/mol	1.5 10^7/M	-2.1 kcal/mol	-9.8 kcal/mol
CC(=O)N[C@@H](Cc1ccc(OP(=O)(O)O)cc1)C(=O)NC1(C(=O)N[C@@H](CC(N)=O)C(=O)NCCCc2ccc(C)cc2)CCCCC1	-8.6 kcal/mol	4 10^7/M	-1.7 kcal/mol	-10.3 kcal/mol
CC(=O)N[C@@H](Cc1ccc(OP(=O)(O)O)cc1)C(=O)NC1(C(=O)N[C@@H](CC(N)=O)C(=O)NCCCc2c[nH]c3ccccc23)CCCCC1	-9.1 kcal/mol	3.5 10^7/M	-1.2 kcal/mol	-10.3 kcal/mol
COc1ccc(CCCNC(=O)[C@H](CC(N)=O)NC(=O)C2(NC(=O)[C@H](Cc3ccc(OP(=O)(O)O)cc3)NC(C)=O)CCCCC2)cc1	-9.1 kcal/mol	5 10^7/M	-1.4 kcal/mol	-10.5 kcal/mol
CC(=O)N[C@@H](Cc1ccc(OP(=O)(O)O)cc1)C(=O)NC1(C(=O)N[C@@H](CC(N)=O)C(=O)NCCCc2cn(C)c3ccccc23)CCCCC1	-10.2 kcal/mol	4.9 10^7/M	-0.2 kcal/mol	-10.4 kcal/mol
CC(=O)N[C@@H](Cc1ccc(OP(=O)(O)O)cc1)C(=O)NC1(C(=O)N[C@@H](CC(N)=O)C(=O)NCCCc2ccc(Cl)cc2)CCCCC1	-9.1 kcal/mol	4.7 10^7/M	-1.4 kcal/mol	-10.5 kcal/mol
CC(=O)N[C@@H](Cc1ccc(OP(=O)(O)O)cc1)C(=O)NC1(C(=O)N[C@@H](CC(N)=O)C(=O)NCCCC(C)C)CCCCC1	-7.9 kcal/mol	1.6 10^7/M	-1.9 kcal/mol	-9.8 kcal/mol
CC(=O)N[C@@H](Cc1ccc(OP(=O)(O)O)cc1)C(=O)NC1(C(=O)N[C@@H](CC(N)=O)C(N)=O)CCCCC1 (Ac-[pY]-[Ac6c]-Asn-NH2)	-8.5 kcal/mol	0.7 10^7/M	-0.8 kcal/mol	-9.3 kcal/mol
CC(=O)N[C@@H](Cc1ccc(OP(=O)(O)O)cc1)C(=O)NC1(C(=O)N[C@@H](CC(N)=O)C(=O)NCCCc2ccccc2)CCCCC1	-8.8 kcal/mol	2.6 10^7/M	-1.3 kcal/mol	-10.1 kcal/mol
CC(=O)N[C@@H](Cc1ccc(OP(=O)(O)O)cc1)C(=O)NC1(C(=O)N[C@@H](CC(N)=O)C(=O)NCCCCCc2ccccc2)CCCCC1	-7.9 kcal/mol	2.8 10^7/M	-2.3 kcal/mol	-10.2 kcal/mol
CC(=O)N[C@@H](Cc1ccc(OP(=O)(O)O)cc1)C(=O)NC1(C(=O)N[C@@H](CC(N)=O)C(=O)NCCc2cn(C)c3ccccc23)CCCCC1	-8.1 kcal/mol	2.4 10^7/M	-2 kcal/mol	-10.1 kcal/mol
CC(=O)N[C@@H](Cc1ccc(OP(=O)(O)O)cc1)C(=O)NC1(C(=O)N[C@@H](CC(N)=O)C(=O)NCCCCC(C)C)CCCCC1	-7.8 kcal/mol	1.7 10^7/M	-2 kcal/mol	-9.8 kcal/mol
CC(=O)N[C@@H](Cc1ccc(OP(=O)(O)O)cc1)C(=O)NC1(C(=O)N[C@@H](CC(N)=O)C(=O)NCCCC2CCCCC2)CCCCC1	-8 kcal/mol	1.9 10^7/M	-1.9 kcal/mol	-9.9 kcal/mol

— ChEMBL document CHEMBL4706568, “Some thermodynamic effects of varying nonpolar surfaces in protein-ligand interactions” (Eur J Med Chem, 2020)
